Results: ChEMBL document CHEMBL1122161, “Irreversible enzyme inhibitors. 202. Candidate active-site-directed irreversible inhibitors of 5-fluoro-2'-deoxyuridine phosphorylase from Walker 256 rat tumor derived from 1-benzyl-5-(3-ethoxybenzyl)uracil” (J Med Chem, 1982)

Experiments:
[1] = (§1) Ability for reversible inhibition of Walker 256 5-Fluoro-2'-deoxyuridine Phosphorylase; set-up: species or system Rattus norvegicus; settings: read-out: I50
Method in brief: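 Walker 256 rat tumor FUDR phosphorylase (uridine-deoxyuridine phosphorylase) was assayed with 400 μM FUDR substrate in pH 5.9 arsenate-succinate buffer containing 10% Me2SO. The value is the inhibitor concentration giving 50% inhibition (I50).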

Rattus norvegicus = organism: Rattus norvegicus; experiment: Irreversible inhibition of Walker 256 FUDR phosphorylase; expressed as Vo/Vi, velocity without inhibitor to that of velocity with inhibitor
Method in brief: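 Walker 256 FUDR phosphorylase preincubated 20 min at ambient temperature with 20 μM (final) inhibitor in pH 5.9 arsenate-succinate buffer, 10% Me2SO, alongside zero-time tubes. Unbound inhibitor then removed by two 1-octanol extractions. Remaining activity assayed after adding 4 mM FUDR stock, stopped with 5% trichloroacetic acid, read as for reversible assay. V0/Vi of 2 corresponds to 50% inhibition.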

[2] = as §1; set-up: species or system Rattus norvegicus; settings: read-out: I 50
Method in brief: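 Enzyme from Walker 256 rat tumor, assayed with 400 μM FUDR as substrate in pH 5.9 arsenate-succinate buffer with 10% Me2SO. Value reported as concentration giving 50% inhibition.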

| Structure (SMILES) | IC50 [1] [nM] | Ratio (Rattus norvegicus) | IC50 [2] [nM] |
| --- | --- | --- | --- |
| CCOc1cccc(Cc2cn(Cc3ccc(NC(=O)c4cccc(S(=O)(=O)F)c4)cc3)c(=O)[nH]c2=O)c1 | – | 1 | 33000 |
| CCOc1cccc(Cc2cn(Cc3ccc(NC(=O)c4ccc(S(=O)(=O)F)cc4)cc3)c(=O)[nH]c2=O)c1 | – | 1 | 15000 |
| CCOc1cccc(Cc2cn(Cc3ccccc3)c(=O)[nH]c2=O)c1 | – | – | 1200 |
| COc1cccc(Cc2cnc(O)nc2O)c1 | 1900 | – | – |
| CCOc1cccc(Cc2cn(Cc3cccc(NC(=O)Nc4ccc(S(=O)(=O)F)cc4)c3)c(=O)[nH]c2=O)c1 | – | 1.1 | 1900 |
| CCOc1cccc(Cc2cn(Cc3cccc(NC(=O)Nc4cccc(S(=O)(=O)F)c4)c3)c(=O)[nH]c2=O)c1 | – | 1.2 | 1100 |
| CCOc1cccc(Cc2cnc(O)nc2O)c1 | – | – | 1400 |
| CCOc1cccc(Cc2cn(Cc3cccc(NC(=O)c4ccc(S(=O)(=O)F)cc4)c3)c(=O)[nH]c2=O)c1 | – | 1 | 2500 |
| CCOc1cccc(Cc2cn(Cc3cccc(NC(=O)c4cccc(S(=O)(=O)F)c4)c3)c(=O)[nH]c2=O)c1 | – | 1.1 | 3200 |
| Oc1ncc(Cc2ccccc2)c(O)n1 | 5300 | – | – |

Now from value to compound, other results behind:

| IC50 [1] [nM] | Structure (SMILES) | Ratio (Rattus norvegicus) | IC50 [2] [nM] |
| --- | --- | --- | --- |
| 1200 | CCOc1cccc(Cc2cn(Cc3cccc(NC(=O)c4ccccc4)c3)c(=O)[nH]c2=O)c1 | 1.2 | – |
| 6200 | Cn1cc(Cc2ccccc2)c(=O)[nH]c1=O | – | – |
| 5700 | O=c1[nH]c(=O)n(CCCOc2ccccc2)cc1Cc1ccccc1 | – | – |
| 2600 | O=c1[nH]c(=O)n(Cc2ccccc2)cc1Cc1ccccc1 | – | – |
| 500 | Oc1ncc(Cc2cccc(OCc3ccccc3)c2)c(O)n1 | – | – |
| 2500 | O=c1[nH]c(=O)n(Cc2ccccc2)cc1Cc1cccc(OCc2ccccc2)c1 | – | – |
| 3800 | CCOc1cccc(Cc2cn(Cc3ccc(NC(=O)c4ccccc4)cc3)c(=O)[nH]c2=O)c1 | – | – |
